# Compound activity: PubChem BioAssay, several laboratories
# Most compounds without a hit are left out; they make up all but 4.5% or so of the library.
# UPR CHOP act: apoptotic UPR (CHOP) activation; CHO-CHOP luciferase reporter, luminescence; percent of tunicamycin response over DMSO baseline; activation, % at 10 µM; hit rate 0.34% among 330,000;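 active = at 10 µM dose, activation of 40% or more, normalized to positive control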;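 also: 100% = tunicamycin at 10 µg/mL and 0% = DMSO alone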
#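 measured by = luciferase luminescence | assay system = CHO-CHOP cells, stable luciferase reporter of PERK-eIF2a-CHOP signalling | amount = 500 reporter cells seeded per well | timing = 6 h compound exposure at 37 °C after overnight seeding | controls = positive tunicamycin 10 µg/mL, negative DMSO alone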
# PfM18AAP inh: PfM18AAP enzyme inhibition; recombinant PfM18AAP, H-Glu-NHMec fluorogenic cleavage; inhibition, % at 7.35 µM; hit rate 1.2% among 290,000; AID 1822;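 active = inhibition above the campaign mean inhibition over all tested compounds plus 3 SD, cut at about 28% in these data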;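 also: 0% = plate median of test compound wells and 100% = 2 mM ZnCl2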
# NS3 helicase inh: blocks Hepatitis C virus NS3 helicase unwinding. inhibition, % at 10.9 µM. hit rate 0.56% among 290,000. NS3 helicase DNA unwinding, Cy5 molecular beacon fluorescence;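 active = inhibition above the mean of all tested compounds plus 3 SD, set per campaign, cut at about 35% in these data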;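 also: 0% = DMSO wells and 100% = thioflavine S control wells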
#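 System: NS3 helicase fragment of HCV / Schedule: 1 h at 25 °C / Control set: DMSO alone as 0% and 110 µM thioflavine S as 100% / Reagent: Cy5/quencher beacon DNA duplex and ATP to start / Technique: Cy5 fluorescence / Replication: singlicate / Evaluation: % inhibition of end-to-start signal ratio versus controls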
# p97 ATPase inh: blocks human p97 ATPase activity | recombinant p97 ATPase, Kinase-Glo ATP luminescence, 3 h | inhibition, % at 8 µM | hit rate 0.42% among 220,000 | AID 1481; in the data active = inhibition above about 15%;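 also: 0% = DMSO vehicle and 100% = wells lacking enzyme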
# Target sequence (P55072 whole entry, looked up): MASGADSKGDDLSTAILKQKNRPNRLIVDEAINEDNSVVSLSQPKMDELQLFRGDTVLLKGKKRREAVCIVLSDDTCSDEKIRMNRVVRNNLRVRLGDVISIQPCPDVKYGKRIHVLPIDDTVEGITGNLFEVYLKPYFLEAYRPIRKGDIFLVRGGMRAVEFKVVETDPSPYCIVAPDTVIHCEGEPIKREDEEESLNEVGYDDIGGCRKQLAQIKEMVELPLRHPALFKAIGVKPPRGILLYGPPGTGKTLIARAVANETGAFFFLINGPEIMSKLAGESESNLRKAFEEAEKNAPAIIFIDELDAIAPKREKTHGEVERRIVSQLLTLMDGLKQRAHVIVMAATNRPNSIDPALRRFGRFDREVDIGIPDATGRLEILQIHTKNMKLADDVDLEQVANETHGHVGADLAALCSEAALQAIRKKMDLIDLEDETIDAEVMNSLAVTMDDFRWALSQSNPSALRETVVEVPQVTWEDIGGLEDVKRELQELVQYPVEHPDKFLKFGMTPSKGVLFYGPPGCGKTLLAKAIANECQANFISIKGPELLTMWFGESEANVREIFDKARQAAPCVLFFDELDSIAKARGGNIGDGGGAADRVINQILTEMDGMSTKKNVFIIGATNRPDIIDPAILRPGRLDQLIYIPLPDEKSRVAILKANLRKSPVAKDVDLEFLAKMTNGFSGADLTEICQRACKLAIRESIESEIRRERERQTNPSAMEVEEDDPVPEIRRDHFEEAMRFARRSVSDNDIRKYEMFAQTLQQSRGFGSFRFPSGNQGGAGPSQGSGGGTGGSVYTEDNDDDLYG
# UPR XBP1 act: adaptive UPR (XBP1) activation | CHO-XBP1 luciferase reporter, IRE1-XBP1 UPR activation, luminescence; percent of tunicamycin response, DMSO as zero | activation, % at 20 µM | hit rate 0.33% among 330,000 | AID 463104;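 active = versus positive control, 20 µM dose yields 30% or more activation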;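 also: 100% = tunicamycin at 10 µg/mL and 0% = DMSO only wells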
#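 Material: CHO cell line with stable XBP1 luciferase reporter; schedule: 16-18 h cell attachment at 37 °C, then 6 h compound exposure; signal: glow luminescence from Steady-Glo reagent; medium: serum-containing F12 medium, 10% FBS; benchmarks: tunicamycin 10 µg/mL and vehicle-only wells; read-out: percent activation relative to tunicamycin reference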
# CHOP inhibitor: blocks CHOP induction under ER stress. AID 2732. CHO-K1 CHOP-promoter luciferase, tunicamycin-induced, 15-18 h. inhibition, % at 10 µM. hit rate 3.8% among 220,000;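 active = compounds that reduced the stress-induced luciferase reporter signal by more than about 70% of percent inhibition, limit read from the data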;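 also: 0% = tunicamycin plus vehicle and 100% = wells without tunicamycin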
# CHOP inh conf: confirmation of CHOP induction inhibitors; shares compounds with CHOP inhibitor; CHO-CHOP promoter luciferase reporter, tunicamycin-induced, luminescence; inhibition, % at 10 µM; hit rate 45% among 2,100;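 active = mean of three repeat readings of reporter signal inhibition above a set limit, cut at about 70% in these data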;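 also: 0% = tunicamycin plus vehicle and 100% = wells lacking tunicamycin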
# * marks the source's active call; other numbers are inactive results; . = not tested or not shown.
SMILES,UPR CHOP act,PfM18AAP inh,NS3 helicase inh,p97 ATPase inh,UPR XBP1 act,CHOP inhibitor,CHOP inh conf
CCOc1ccc(C(=O)CN2CCN(S(=O)(=O)c3ccc(F)cc3)CC2)cc1,0.0,-4.6,-13.9,-1.5,-3.1,11.6,.
COC(=O)CC1(C(=O)OC)Oc2ccc(Br)cc2C(=O)N1c1cc(Cl)c(Cl)cc1Cl (centres undefined),-0.3,-1.5,-10.6,2.3,-1.7,20.5,.
Cc1ccc(-c2ccc(/C=C3/NC(=O)NC3=O)o2)cc1[N+](=O)[O-],.,4.8,2.5,4.2,.,98.0*,-18.4
COc1ccc(CNC(=O)c2csc(Cc3ccccc3)n2)cc1,0.4,-0.3,-10.2,-1.5,1.1,27.0,.
O=C(Nc1ccccc1Cl)c1ccccc1Oc1ccc(C(F)(F)F)cc1[N+](=O)[O-],-3.0,-7.5,-5.4,-7.4,1.3,105.1*,81.4*
Cc1cc(C)n2nc(SCC(=O)c3c(N)n(CC(C)C)c(=O)n(C)c3=O)nc2n1,0.8,-1.9,6.2,3.9,0.5,17.2,.
COCCNc1nc2c(c(=O)n(Cc3ccccc3F)c(=O)n2C)n1C,1.2,-1.1,-3.3,.,-0.1,.,.
FC(F)(F)c1cccc(NC(=S)NC(c2ccccc2)c2ccccc2)c1,.,-2.1,-1.4,-2.9,.,103.0*,75.3*
CCC(=O)OCCNc1cc(SCCC(=O)OC)c2nonc2c1[N+](=O)[O-],0.1,-3.4,-3.0,-0.4,-1.9,10.5,.
Oc1ccc(Cl)cc1-c1cc(-c2ccccc2)n[nH]1,1.2,0.9,-9.3,2.3,5.8,104.8*,81.5*
CCOc1ncccc1C(=O)OC(C)C(=O)NC(=O)NC1CCCCC1 (centres undefined),-2.1,-5.7,13.1,-2.9,-1.7,48.6,.
Clc1ccc(-c2nc3ccccn3c2CN2CCCCC2)cc1,-2.8,-2.6,-2.9,-0.5,-2.1,17.2,.
CC(Cc1ccco1)NC(=O)c1cccc(S(=O)(=O)N(C)C)c1 (centres undefined),1.5,-1.9,6.5,.,4.8,.,.
Cc1ccc(S(=O)(=O)CC#CCOC(=O)c2ccc([N+](=O)[O-])cc2)cc1,-0.1,-13.3,2.8,1.4,-0.8,106.9*,107.7*
O=c1oc2ccccc2c(Cl)c1CN1CCCCC1,-10.0,7.9,6.2,-4.4,-10.3,107.3*,122.9*
CSc1nsc(NC(=O)Cc2ccccc2)n1,2.4,2.9,-12.7,3.4,-0.2,2.3,.
Cc1ccc2nc(/C(C#N)=C\c3ccc(Oc4ccc([N+](=O)[O-])cn4)cc3)[nH]c2c1,.,2.2,-1.5,4.6,.,96.9*,37.0
CCOc1ccc2nc(-c3ccccc3)nc(SCC(=O)Nc3ncc(C)s3)c2c1,18.8,-1.0,5.5,1.3,21.2,98.4*,-15.3
Cc1ccc2sc(NC(=O)c3ccc(N4C(=O)CCC4=O)cc3)nc2c1C,-0.7,0.0,3.4,1.1,-0.7,100.0*,-20.9
CCOC(=O)c1c(C)[nH]c(C(=O)OC/C(O)=C(\C#N)c2nc3ccccc3[nH]2)c1C,-0.3,-1.2,-3.6,-4.2,-1.1,100.1*,-31.9
CC(Sc1nnc(-c2cccnc2)o1)C(=O)NC1CCCC1 (centres undefined),-0.2,.,.,.,-1.4,.,.
COc1ccc(-n2c(O)c(C=Nc3ccccc3)c3ccccc3c2=O)cc1,1.5,6.1,9.3,10.5,-0.5,-41.2,.
COc1ccc(C(=O)NCCCCNC(=O)c2ccc(OC)c(OC)c2)cc1OC,0.8,0.3,2.0,.,-3.1,.,.
O=C(NCCCc1ccccc1)c1ccc(CS(=O)Cc2ccccc2Cl)o1 (centres undefined),0.8,-0.9,-1.7,.,-0.6,.,.
Oc1ccc(/C=N/Nc2ccc(C(F)(F)F)cn2)c(O)c1,6.8,24.8,-22.2,.,6.8,.,.
SMILES,UPR CHOP act,PfM18AAP inh,NS3 helicase inh,p97 ATPase inh,UPR XBP1 act,CHOP inhibitor,CHOP inh conf
Cc1ccc(-c2nc3cc(NS(=O)(=O)c4ccc(C)cc4)ccc3o2)cc1,-0.5,-1.9,-7.2,-6.8,1.2,105.1*,80.0*
O=c1c(Cl)c(Cl)cnn1-c1ccccc1,.,-5.3,0.2,7.7,.,100.5*,95.5*
Cn1c(=O)c([N+](=O)[O-])c(-n2ccnc2)c2ccccc21,15.1,6.5,-2.2,4.7,-1.8,102.8*,-90.0
Cc1cccc(CSc2nc3[nH]ncc3c(=O)[nH]2)c1,3.4,14.1,-1.3,0.1,0.7,6.3,.
Cc1cc(C)nc(Nc2cccc(Cl)c2)n1,2.8,-3.0,-6.2,.,-4.0,.,.
CCOc1ccc(C2=C/C(=C/c3cccnc3)C(=O)O2)cc1,2.7,-15.1,21.9,-0.3,2.8,103.0*,90.6*
O=C(ONc1ccc(N=NC(=O)c2ccccc2O)cc1)c1ccccc1,-1.9,11.7,7.5,-7.3,-4.5,106.7*,132.5*
CCOC(=O)c1ccc2c(c1)nc(SC/C(O)=C(\C#N)c1nc3ccccc3[nH]1)n2CC,1.1,-12.8,4.7,-0.9,1.5,98.8*,46.5
Cc1cc(C)n(-c2nc(Nc3ccccc3C(F)(F)F)nc(-n3nc(C)cc3C)n2)n1,9.8,-4.1,-17.0,-2.7,-7.5,105.1*,122.3*
O=C(O)c1cccc(COc2ccccc2Cl)c1,-10.2,.,.,.,-7.2,103.9*,132.0*
CCCCn1c(N)c(N(CCOC)C(=O)C2CC(=O)N(Cc3ccco3)C2)c(=O)[nH]c1=O (centres undefined),1.2,.,.,.,-1.5,.,.
Cc1cc(C)c2[nH]c(=S)cc(C)c2c1,0.7,20.0,2.0,2.3,0.0,17.9,.
CC(C)CCn1c(SCc2ccc(Cl)cc2)nc2c1c(=O)[nH]c(=O)n2C,0.5,10.4,-4.3,2.6,17.7,96.5*,93.2*
O=c1[nH]c2ccc(Cl)cc2c(-c2ccccc2)c1SC(=S)N1CCOCC1,-1.5,1.7,3.4,1.2,-1.2,98.9*,35.8
O=C1C(=C2SCCCS2)CC/C1=C\c1ccc(F)cc1,-11.6,0.7,7.9,-6.0,-8.8,107.6*,114.6*
CCOC(=O)c1ccc(Nc2ccc(-c3ccc(OC)c(OC)c3)nn2)cc1,2.6,5.4,1.6,-0.4,7.4,102.0*,12.9
CCn1cc(C(=O)O)c(=O)c2cc(F)c(N3CCN(C(=S)NC(=O)c4ccccc4Cl)CC3)cc21,-0.5,-0.8,0.4,6.8,-2.3,-5.2,.
CCc1c(C)sc(NC(=O)c2cc(-c3ccc(O)cc3)on2)c1C#N,1.2,7.8,12.4,2.6,3.5,-10.0,.
O=C(Nc1ccc2nn(-c3ccccc3)nc2c1)c1ccc2c(c1)OCCO2,3.5,-1.3,-11.8,-0.9,-2.1,9.2,.
Cc1ccc2nc(SC(C(=O)Nc3ccc(F)cc3)c3ccccc3)[nH]c2c1 (centres undefined),1.9,-7.2,-11.3,-2.6,-2.4,106.4*,55.8
COc1cc(-c2nc3c(c(C)nn3-c3ccccc3)c3cc(OC)c(OC)cc23)ccc1O,2.7,2.6,3.3,5.2,12.7,99.2*,82.8*
